Results on nine compounds are retold here after ChEMBL document CHEMBL1152342, “Thiazomycins, thiazolyl peptide antibiotics from Amycolatopsis fastidiosa” (2009).

Structures are written as SMILES. Values after ≈ are worked out from the molar mass of the structure shown.

Common to all, as to type: functional
For experiment [1], the system named is Staphylococcus aureus. Nature of the experiment: Antibacterial activity against macrolide, imipenem, methicillin-resistant Staphylococcus aureus MB5393 after 20 hrs by twofold serial broth dilution method. Conditions: MB5393, 20 h. A digest of the protocol: (§1)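 MICs by NCCLS (now CLSI) twofold serial broth dilution. Cation-adjusted Mueller Hinton broth was the standard medium, with CAMHB + 2.5% lysed horse blood used for certain strains. Cultures were incubated at 37 °C for 20 h before reading.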

The subject of experiment [2] is Staphylococcus aureus. Nature of the experiment: Antibacterial activity against methicillin-sensitive Staphylococcus aureus MB2865 after 20 hrs by twofold serial broth dilution method. Particulars: MB2865, 20 h. The essentials: as §1
For experiment [3], the system named is Staphylococcus aureus. Nature of the experiment: Antibacterial activity against methicillin-sensitive Staphylococcus aureus MB2865 after 20 hrs by twofold serial broth dilution method in presence of 50% human serum. Particulars: MB2865, 20 h. A digest of the protocol: as §1
Experiment [4] relates to Staphylococcus aureus. Nature of the experiment: Antibacterial activity against macrolide-sensitive, Linezolid, methicillin-resistant Staphylococcus aureus CL5814 after 20 hrs by twofold serial broth dilution method. Conditions: CL5814, 20 h. A digest of the protocol:
as §1

The subject of experiment [5] is Staphylococcus aureus. Description: Antibacterial activity against macrolide, methicillin-resistant Staphylococcus aureus CL5705 after 20 hrs by twofold serial broth dilution method. Particulars: CL5705, 20 h. The essentials:
as §1

For experiment [6], the system named is Staphylococcus aureus. Description: Antibacterial activity against vancomycin-intermediate, macrolide, methicillin-resistant Staphylococcus aureus CL5706 after 20 hrs by twofold serial broth dilution method. Conditions: CL5706, 20 h. The essentials:
as §1

The test system of experiment [7] is Staphylococcus haemolyticus. Nature of the experiment: Antibacterial activity against ampicillin-sensitive Staphylococcus haemolyticus CL8544 after 20 hrs by twofold serial broth dilution method. Particulars: CL8544, 20 h. A digest of the protocol: as §1
The test system of experiment [8] is Staphylococcus epidermidis. Nature of the experiment: Antibacterial activity against Staphylococcus epidermidis CL8040 after 20 hrs by twofold serial broth dilution method. Particulars: CL8040, 20 h. A digest of the protocol:
as §1

The subject of experiment [9] is Enterococcus faecalis. Description: Antibacterial activity against vancomycin-sensitive Enterococcus faecalis CL8516 after 20 hrs by twofold serial broth dilution method. Conditions: CL8516, 20 h. A digest of the protocol:
as §1

The subject of experiment [10] is Enterococcus faecalis. Nature of the experiment: Antibacterial activity against vancomycin, macrolide-resistant, linezolid-sensitive Enterococcus faecalis CL5246 after 20 hrs by twofold serial broth dilution method. Conditions: CL5246, 20 h. A digest of the protocol: as §1
Experiment [11] relates to Enterococcus faecium. Nature of the experiment: Antibacterial activity against vancomycin, linezolid-resistant Enterococcus faecium CL5791 after 20 hrs by twofold serial broth dilution method. Particulars: CL5791, 20 h. A digest of the protocol:
as §1

The test system of experiment [12] is Enterococcus faecium. Description: Antibacterial activity against vancomycin, linezolid-resistant Enterococcus faecium CL5791 after 20 hrs by twofold serial broth dilution method in presence of 50% human serum. Particulars: CL5791, 20 h. A digest of the protocol:
as §1

For experiment [13], the system named is Streptococcus pneumoniae. Description: Antibacterial activity against penicillin-sensitive Streptococcus pneumoniae CL8002 after 20 hrs by twofold serial broth dilution method. Conditions: CL8002, 20 h. A digest of the protocol:
as §1

The subject of experiment [14] is Streptococcus pneumoniae. Description: Antibacterial activity against penicillin-resistant Streptococcus pneumoniae CL5771 after 20 hrs by twofold serial broth dilution method. Conditions: CL5771, 20 h. The essentials:
as §1

Experiment [15] concerns Streptococcus pyogenes. Description: Antibacterial activity against Streptococcus pyogenes CL10440 after 20 hrs by twofold serial broth dilution method. Conditions: CL10440, 20 h. The essentials: as §1
Experiment [16] deals with Candida albicans. Description: Antifungal activity against Candida albicans MY1055 after 20 hrs by twofold serial broth dilution method. Particulars: MY1055, 20 h.

As to `CC[C@H]1OC(=O)[C@H](C)[C@@H](O[C@H]2C[C@@](C)(OC)[C@@H](O)[C@H](C)O2)[C@H](C)[C@@H](O[C@@H]2O[C@H](C)C[C@H](N(C)C)[C@H]2O)[C@](C)(O)C[C@@H](C)C(=O)[C@H](C)[C@@H](O)[C@]1(C)O` [ERYTHROMYCIN], the minimal inhibitory concentration (MIC) in [1] was above 32 µg/mL; in experiment [2], 0.1 µg/mL (≈ 0.136 µM); in experiment [3], 0.1 µg/mL; in [4], 1 µg/mL (≈ 1.36 µM); in experiment [5] it was above 32 µg/mL; in [6], above 32 µg/mL. The MIC was 1 µg/mL (≈ 1.36 µM) in experiment [7]; 0.25 µg/mL (≈ 0.341 µM) in [8]; 1 µg/mL (≈ 1.36 µM) in experiment [9]; 32 µg/mL (≈ 43.6 µM) in experiment [10]; above 32 µg/mL in [11]; above 32 µg/mL in experiment [12]. In addition, the MIC in experiment [13] was 2 µg/mL (≈ 2.73 µM); in experiment [14], 2 µg/mL (≈ 2.73 µM); in [15], at most 0.03 µg/mL; in experiment [16], above 32 µg/mL.
Regarding `CC(=O)NC[C@H]1CN(c2ccc(N3CCOCC3)c(F)c2)C(=O)O1` [LINEZOLID], the minimum inhibitory concentration (MIC) in [4] was above 32 µg/mL; in experiment [7], 2 µg/mL (≈ 5.93 µM); in [8] it was 1 µg/mL (≈ 2.96 µM); in experiment [11], 32 µg/mL (≈ 94.9 µM); in experiment [12], above 32 µg/mL; in experiment [15] it was 0.5 µg/mL (≈ 1.48 µM). This compound returned a minimal inhibitory concentration (MIC) in experiment [16] above 32 µg/mL.
With `C=C(NC(=O)c1csc(-c2nc3c(cc2O)-c2nc(cs2)C(=O)N[C@@H]([C@@H](C)O)C(=O)N/C(=C(\C)OC)c2nc(cs2)C(=O)N[C@@H]2c4nc(cs4)C(=O)N[C@@H](COC(=O)c4[nH]c5cccc6c5c4CO[C@@H]2[C@H](OC)C(=O)OC6)c2nc-3cs2)n1)C(N)=O` [THIAZOMYCIN B], the minimum inhibitory concentration (MIC) in [1] amounted to 0.02 µg/mL (≈ 0.0158 µM); in experiment [2] it was 0.02 µg/mL (≈ 0.0158 µM); in experiment [3], 0.25 µg/mL; in experiment [4], 0.02 µg/mL (≈ 0.0158 µM); in [5] it was 0.03 µg/mL (≈ 0.0237 µM); in [6], 0.03 µg/mL (≈ 0.0237 µM). In addition, the MIC in [7] turned out to be 0.03 µg/mL (≈ 0.0237 µM); in experiment [8] it was 0.03 µg/mL (≈ 0.0237 µM); in experiment [9] it was 0.1 µg/mL (≈ 0.0791 µM); in experiment [10] it was 0.06 µg/mL (≈ 0.0475 µM); in experiment [11], 0.004 µg/mL (≈ 0.00316 µM); in [12], 0.1 µg/mL. In addition, the MIC was 0.008 µg/mL (≈ 0.00633 µM) in experiment [13], 0.004 µg/mL (≈ 0.00316 µM) in experiment [14], 0.004 µg/mL (≈ 0.00316 µM) in experiment [15] and above 32 µg/mL in experiment [16].
On to `CO/C(C)=C1/NC(=O)[C@H]([C@@H](C)O)NC(=O)c2csc(n2)-c2cc(O)c(-c3nc(C(N)=O)cs3)nc2-c2csc(n2)[C@@H]2COC(=O)c3[nH]c4cccc5c4c3CO[C@H]([C@H](O[C@H]3C[C@](C)(O)[C@H](N(C)C)[C@H](C)O3)C(=O)OC5)[C@H](NC(=O)c3csc1n3)c1nc(cs1)C(=O)N2` [THIAZOMYCIN C], for which the minimum inhibitory concentration (MIC) was determined as 0.05 µg/mL (≈ 0.037 µM) in experiment [1]; 0.05 µg/mL (≈ 0.037 µM) in experiment [2]; 0.1 µg/mL in [3]; 0.03 µg/mL (≈ 0.0222 µM) in experiment [4]; 0.1 µg/mL (≈ 0.0739 µM) in experiment [5]; 0.1 µg/mL (≈ 0.0739 µM) in experiment [6]. For the same compound, the MIC was 0.1 µg/mL (≈ 0.0739 µM) in [7]; 0.1 µg/mL (≈ 0.0739 µM) in experiment [8]; above 0.1 µg/mL in experiment [9]; 0.1 µg/mL (≈ 0.0739 µM) in experiment [10]; 0.1 µg/mL (≈ 0.0739 µM) in [11]; 0.1 µg/mL in experiment [12]. Moreover, the minimum inhibitory concentration (MIC) in experiment [13] is 0.01 µg/mL (≈ 0.00739 µM); in experiment [14] it was 0.006 µg/mL (≈ 0.00444 µM); in experiment [15], 0.006 µg/mL (≈ 0.00444 µM); in experiment [16], above 32 µg/mL.
Take `C=C(NC(=O)c1csc(-c2nc3c(cc2O)-c2nc(cs2)C(=O)N[C@@H]([C@@H](C)O)C(=O)N/C(=C(\C)OC)c2nc(cs2)C(=O)N[C@@H]2c4nc(cs4)C(=O)N[C@@H](COC(=O)c4[nH]c5cccc6c5c4CO[C@@H]2[C@H](O[C@H]2C[C@](C)(O)[C@@H](O)[C@H](C)O2)C(=O)OC6)c2nc-3cs2)n1)C(N)=O` [THIAZOMYCIN D]: the MIC in experiment [1] came to 0.031 µg/mL (≈ 0.0222 µM); in experiment [2], 0.03 µg/mL (≈ 0.0215 µM); in experiment [3], 1 µg/mL; in experiment [4], 0.06 µg/mL (≈ 0.043 µM); in [5], 0.1 µg/mL (≈ 0.0717 µM); in experiment [6], 0.1 µg/mL (≈ 0.0717 µM). Besides, the MIC in experiment [7] came out at 0.06 µg/mL (≈ 0.043 µM); in experiment [8] it was 0.03 µg/mL (≈ 0.0215 µM); in experiment [9], 0.1 µg/mL (≈ 0.0717 µM); in experiment [10], 0.1 µg/mL (≈ 0.0717 µM); in experiment [11], 0.1 µg/mL (≈ 0.0717 µM); in experiment [12] it was 1 µg/mL. Moreover, the MIC was 0.1 µg/mL (≈ 0.0717 µM) in experiment [13], 0.03 µg/mL (≈ 0.0215 µM) in [14], 0.02 µg/mL (≈ 0.0143 µM) in [15] and above 32 µg/mL in [16].
As for `C=C(NC(=O)c1csc(-c2nc3c(cc2O)-c2nc(cs2)C(=O)N[C@@H]([C@@H](C)O)C(=O)N/C(=C(\C)OC)c2nc(cs2)C(=O)N[C@@H]([C@H](O)[C@H](O[C@H]2C[C@](C)(O)[C@H](N(C)C)[C@H](C)O2)C(=O)O)c2nc(cs2)C(=O)N[C@@H](CO)c2nc-3cs2)n1)C(N)=O` [THIAZOMYCIN E1], the MIC is 100 µg/mL (≈ 79.7 µM) in [2], above 200 µg/mL in experiment [9] and 200 µg/mL (≈ 159 µM) in experiment [13].
For `C=C(NC(=O)c1csc(-c2nc3c(cc2O)-c2nc(cs2)C(=O)N[C@@H]([C@@H](C)O)C(=O)N/C(=C(\C)OC)c2nc(cs2)C(=O)N[C@@H]([C@H](O)[C@H](O)C(=O)O)c2nc(cs2)C(=O)N[C@@H](CO)c2nc-3cs2)n1)C(N)=O` [THIAZOMYCIN E2], in that order: above 200 µg/mL, above 200 µg/mL and above 200 µg/mL.
For `CO/C(C)=C1/NC(=O)[C@H]([C@@H](C)O)NC(=O)c2csc(n2)-c2cc(O)c(-c3nc(C(N)=O)cs3)nc2-c2csc(n2)[C@H](CO)NC(=O)c2csc(n2)[C@H]([C@H](O)[C@H](O)C(=O)O)NC(=O)c2csc1n2` [THIAZOMYCIN E3], in that order: above 200 µg/mL, 200 µg/mL (≈ 197 µM) and 200 µg/mL (≈ 197 µM).
With `C=C(NC(=O)c1csc(-c2nc3c(cc2O)-c2nc(cs2)C(=O)N[C@@H]([C@@H](C)O)C(=O)N/C(=C(\C)OC)c2nc(cs2)C(=O)N[C@@H]2c4nc(cs4)C(=O)N[C@@H](COC(=O)c4c5c6c(cccc6n4O)COC(=O)[C@@H](O[C@H]4C[C@]6(C)OCN(C)[C@@H]6[C@H](C)O4)[C@H]2OC5)c2nc-3cs2)n1)C(N)=O` [THIAZOMYCIN], the minimum inhibitory concentration (MIC) in experiment [1] is 0.003 µg/mL (≈ 0.00209 µM); in [2] it was 0.006 µg/mL (≈ 0.00418 µM); in [3], 0.05 µg/mL; in experiment [4] it was 0.01 µg/mL (≈ 0.00697 µM); in experiment [5], 0.01 µg/mL (≈ 0.00697 µM); in experiment [6], 0.01 µg/mL (≈ 0.00697 µM). Further, the minimum inhibitory concentration (MIC) in experiment [7] was found to be 0.02 µg/mL (≈ 0.0139 µM); in experiment [8], 0.03 µg/mL (≈ 0.0209 µM); in [9], 0.02 µg/mL (≈ 0.0139 µM); in experiment [10], 0.01 µg/mL (≈ 0.00697 µM); in experiment [11], 0.002 µg/mL (≈ 0.00139 µM); in experiment [12], 0.01 µg/mL. In addition, the MIC was 0.003 µg/mL (≈ 0.00209 µM) in [13], 0.003 µg/mL (≈ 0.00209 µM) in [14], 0.002 µg/mL (≈ 0.00139 µM) in [15] and above 32 µg/mL in experiment [16].
